# Compound activity as filed in PubChem BioAssay.
# Mdm2-MdmX inh: inhibitors of human Mdm2-MdmX association, primary screen, cell-based, luminescence, split luciferase, SaOS-2, uHTS | Protein Mdm4 (Homo sapiens) + E3 ubiquitin-protein ligase Mdm2 (Homo sapiens), … | SaOS-2 split-luciferase Mdm2/MdmX complementation | inhibition, % at 8 µM | hit rate 3% among 330,000 | AID 485346, 2010;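 active = inhibition of at least 50% at 8 µM in the primary screen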
# Target sequence (O15151 whole entry, looked up): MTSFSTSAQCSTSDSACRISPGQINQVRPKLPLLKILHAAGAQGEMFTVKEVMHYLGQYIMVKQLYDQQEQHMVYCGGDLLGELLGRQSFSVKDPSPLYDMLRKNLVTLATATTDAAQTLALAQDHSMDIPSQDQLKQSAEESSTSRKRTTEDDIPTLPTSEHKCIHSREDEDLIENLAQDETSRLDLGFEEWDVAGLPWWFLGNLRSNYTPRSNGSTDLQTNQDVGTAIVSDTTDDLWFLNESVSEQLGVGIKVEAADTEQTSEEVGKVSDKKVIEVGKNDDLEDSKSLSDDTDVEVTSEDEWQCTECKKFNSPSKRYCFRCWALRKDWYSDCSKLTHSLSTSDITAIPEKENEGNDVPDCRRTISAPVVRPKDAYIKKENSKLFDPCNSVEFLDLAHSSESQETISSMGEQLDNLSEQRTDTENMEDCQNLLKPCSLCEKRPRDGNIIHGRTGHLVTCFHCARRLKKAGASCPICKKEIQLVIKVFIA
# Target sequence (Q00987 whole entry, looked up): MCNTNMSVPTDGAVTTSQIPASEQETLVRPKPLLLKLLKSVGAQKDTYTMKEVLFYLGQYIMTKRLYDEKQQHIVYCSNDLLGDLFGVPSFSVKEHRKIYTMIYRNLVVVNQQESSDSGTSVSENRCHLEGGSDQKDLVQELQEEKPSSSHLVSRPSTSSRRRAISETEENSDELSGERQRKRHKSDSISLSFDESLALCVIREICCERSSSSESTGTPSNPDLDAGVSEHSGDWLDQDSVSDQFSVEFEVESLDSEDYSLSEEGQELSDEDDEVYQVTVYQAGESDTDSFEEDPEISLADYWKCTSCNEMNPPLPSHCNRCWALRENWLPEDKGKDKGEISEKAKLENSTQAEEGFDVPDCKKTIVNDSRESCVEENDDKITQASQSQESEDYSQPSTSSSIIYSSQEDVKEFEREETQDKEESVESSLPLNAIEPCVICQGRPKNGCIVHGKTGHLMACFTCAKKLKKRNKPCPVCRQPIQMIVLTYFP
# ABHD5-PLIN5 inh: ABHD5-PLIN5 interaction inhibitors, primary screen, cell lysate, split luciferase complementation, luminescence; Perilipin-5 (Homo sapiens) + 1-acylglycerol-3-phosphate O-acyltransferase ABHD5 (Homo …; Split G. princeps luciferase complementation, 4 h; inhibition, % at 4 µM; hit rate 0.78% among 360,000;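 active = inhibition above the mean inhibition across every tested compound plus 3 SD, cut at about 22% in these data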;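 note: 0% = DMSO only wells and the 100% control is not disclosed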
# CHOP UPR activ: activators of apoptotic CHOP UPR arm, primary screen, cell-based, CHO-CHOP luciferase reporter, luminescence, uHTS; activation, % at 10 µM; hit rate 0.34% among 330,000; UPR activation; percent of tunicamycin response over DMSO baseline;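 active = at 10 µM dose, activation of 40% or more, normalized to positive control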;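 note: 100% = tunicamycin at 10 µg/mL and 0% = DMSO alone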
#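 Dosing – one dose, 10 µM in 0.5% DMSO · System – CHO-CHOP cells, stable luciferase reporter of PERK-eIF2a-CHOP signalling · Input – 500 cells/well · Control set – tunicamycin 10 µg/mL final as positive, DMSO-only wells as negative · Timing – 6 h compound treatment, 37 °C · Measure – % activation vs tunicamycin · Technique – luminescence read with Steady-Glo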
# UPR XBP1 act: activators of adaptive XBP1 UPR arm, primary screen, cell-based, CHO-XBP1 luciferase reporter, luminescence, uHTS; activation, % at 20 µM; AID 463104, 2010; IRE1-XBP1 UPR activation; percent of tunicamycin response, DMSO as zero; hit rate 0.33% among 330,000;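 active = versus positive control, 20 µM dose yields 30% or more activation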;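 note: 100% = tunicamycin at 10 µg/mL and 0% = DMSO only wells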
#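 Assay system: IRE1-XBP1 luciferase reporter CHO line. Input: 1000 cells/well. Buffer or medium: F12 with 10% serum. Doses: 20 µM, 1% DMSO. Times: overnight seeding at 37 °C, 6 h compound treatment at 37 °C. Technique: Steady-Glo luciferase glow luminescence, 10 min after reagent addition.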
# Granule exo inh: LAMP-1 surface exposure blockers, TALL-104 cells – cell-based, flow cytometry, MLPCN library, primary screen; TALL-104 LAMP-1 surface exposure; cells stimulated with thapsigargin and PMA; inhibition, % at 10 µM; hit rate 0.66% among 360,000; AID 651702, 2012;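 active = inhibition above about 55%, limit read from the data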
# An asterisk follows results filed as active; nt = no result shown. Only some compounds are listed: those with a hit (about 4% of all), similar ones and a draw of the others.
SMILES,Mdm2-MdmX inh,ABHD5-PLIN5 inh,CHOP UPR activ,UPR XBP1 act,Granule exo inh
CCCCN(C(=O)c1ccc(-c2ccc(Cl)cc2)o1)c1c(N)n(CC(C)C)c(=O)[nH]c1=O,16.4,-4.0,-0.9,3.5,-1.7
O=S(=O)(O)c1cccc2c(N=Nc3ccc(O)c4ncccc34)cccc12,nt,35.9*,nt,nt,0.4
COc1cc(CNc2ncnc3c2[nH]c2ccc(C)cc23)cc(OC)c1,31.3,5.8,1.4,-2.5,56.2*
CCNc1ccc(Br)cc(C(=O)/C=C/c2ccc(Cl)cc2)c1=O,8.6,26.7*,5.4,0.7,33.8
CNc1ccc(Br)cc(C(=O)/C=C/c2ccc(Cl)cc2Cl)c1=O,9.8,56.6*,5.0,-3.8,100.1*
O=C(CBr)c1ccc([N+](=O)[O-])c(CS(=O)(=O)c2ccc(Cl)cc2)c1,-3.5,26.9*,-0.5,0.1,5.6
Cc1c(CCOC(=O)c2ccccc2)sc[n+]1CC(=O)c1ccc(Br)cc1,12.5,7.1,1.1,-4.7,94.6*
O=C(/C=C/c1ccc(N2CCCCC2)c([N+](=O)[O-])c1)c1ccc(O)cc1,42.6,22.4*,10.2,-2.5,-0.7
C[C@@H](CN1CCC[C@H]1CN1C(N)=NC[C@@H]1Cc1ccccc1)N1C[C@@H](Cc2ccccc2)N(CCc2ccc(Cl)c(Cl)c2)C1=N,12.6,40.5*,7.2,-1.4,-2.1
CC(C)CC(=O)Nc1ccnc(-c2ccncc2)n1,-0.4,-2.5,-1.8,0.7,-13.8
Cc1ccc(C(C(=O)NCc2ccc(F)cc2)N(Cc2ccco2)C(=O)c2snc(C(N)=O)c2N)o1 (centres undefined),18.0,-2.2,5.8,1.0,74.1*
CN(C)C1=NC[C@H](Cc2ccccc2)N1CCCCc1ccccc1,19.3,6.7,-1.4,-4.1,-1.7
O=[N+]([O-])c1cccc(OCCCN2CCC(Cc3ccccc3)CC2)c1,nt,10.3,nt,nt,86.0*
COC(=O)c1c(NC(=O)c2ccccc2)sc2c1CC(C)(C)NC2(C)C,42.1,14.1,1.4,2.6,-3.4
O=C(Nc1nc(-c2ccco2)c(-c2ccco2)s1)C1CC(=O)N(c2ccc3c(c2)OCCO3)C1 (centres undefined),32.0,32.6*,-2.3,-4.2,1.1
O=C(/C=C/c1ccncc1)c1ccc(NC(=O)c2ccccc2F)cc1,nt,95.0*,nt,nt,12.2
C=CCN1C(=O)/C(=C/C(=O)OC)S/C1=N\NC(=O)c1ccccc1,6.4,22.6*,1.2,-2.0,15.1
Cc1ccsc1/C=N/NC(=O)CNC(=O)c1ccco1,-2.3,-1.8,1.8,3.5,0.1
Cc1ccc(NC(=O)CNC(=O)c2ccc(Oc3ccccc3)cc2)nc1,-9.5,-1.6,-1.1,1.0,-1.8
COc1ccc(CNC(=O)C(c2ccc(C)o2)N(C(=O)c2snc(C(N)=O)c2N)c2ccccc2OC)cc1 (centres undefined),-4.4,3.4,-2.2,-6.9,72.6*
O=C(CCCN1CCOCC1)c1ccc2c(c1)OCCO2,24.3,2.3,2.3,-4.0,-3.2
CCOc1ccc(N2C(=O)CC(Sc3nnnn3-c3ccccc3)C2=O)cc1 (centres undefined),nt,26.9*,nt,nt,39.6
COc1cc(/C=N/Nc2nc(N3CCCC3)nc(N3CCCC3)n2)ccc1O,-3.4,-0.2,1.3,0.6,0.5
CCOC(=O)C1(CCOc2ccccc2)CCN(Cc2cccs2)CC1,9.1,0.4,2.6,-1.2,5.3
COc1ccccc1CCNC(=O)c1csc2c1CCCC2,-11.0,3.0,2.7,1.4,0.8
SMILES,Mdm2-MdmX inh,ABHD5-PLIN5 inh,CHOP UPR activ,UPR XBP1 act,Granule exo inh
CS(=O)(=O)c1ccc(S(=O)CC(=O)OCc2ccccc2)c([N+](=O)[O-])c1 (centres undefined),nt,40.3*,nt,nt,96.9*
COc1ccc(Cl)cc1C(=O)NCCN(C)C,24.1,-3.1,1.1,1.7,1.8
COC(=O)[C@H](C)NC(=O)NCc1ccc(F)cc1,10.1,-9.0,0.1,3.0,3.5
COc1ccccc1OCC(=O)NNC(=O)C1CCN(c2ncnc3sc(C)c(C)c23)CC1,31.7,-6.1,-1.5,-3.5,4.0
COc1cc(C2c3[nH]c4ccccc4c3C[C@@H]3C(=O)N(Cc4ccco4)CC(=O)N23)cc(OC)c1OC (some centres undefined),5.5,3.7,0.5,-4.3,4.4
Cc1ccc2c(c1)C(=C(C#N)C#N)C(=O)N2CCN1CCCCC1,10.4,3.2,3.1,4.2,56.3*
